Here are results for 3 compounds from ChEMBL document CHEMBL1938337, “Discovery of novel, potent, and selective inhibitors of 3-phosphoinositide-dependent kinase (PDK1)” (J Med Chem, 2011).

Data set [1] in a line: Clearance in human liver microsomes. Format: ADME, Microsome. Particulars: read-out: CLH. On the technique in general: Liver microsomes are vesicles of endoplasmic reticulum, rich in cytochrome P450 enzymes.
Data set [2] is described as follows: Inhibition of recombinant GST-tagged P70S6K using 5FAM-KRSRTRTDSYSAGQ-COOH as substrate by fluorescence based assay. A digest of the protocol:
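GST-tagged P70S6K (a.a. 1-421) at 5 nM, 50 μM ATP, 5 μM 5FAM-peptide. Product separated from substrate by charge (electrophoretic mobility shift, −2500/−500 V). Duplicates, nonlinear regression fit.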

Another data set deals with A549. Nature of the data set: Antiproliferative activity against human A549 cells after 72 hrs by resazurin reduction assay. Particulars: A549, 72 h. Format: functional, cell-based. Summed up:
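Cells seeded at 3,000 per well, left to adhere overnight, then given inhibitor as a 3-fold serial dilution from 0.0169 nM to 10 μM. After 72 h, 250 μg/mL resazurin was added, followed by 6 h more at 37 °C. Fluorescence was read at ex 560 / em 590 nm.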
On the technique in general: Resazurin is reduced to fluorescent resorufin, in cell work by metabolically active cells.

In data set [3] the target is T1, 3-phosphoinositide-dependent protein kinase 1 (Homo sapiens, UniProt O15530).
T1 sequence (O15530 whole entry): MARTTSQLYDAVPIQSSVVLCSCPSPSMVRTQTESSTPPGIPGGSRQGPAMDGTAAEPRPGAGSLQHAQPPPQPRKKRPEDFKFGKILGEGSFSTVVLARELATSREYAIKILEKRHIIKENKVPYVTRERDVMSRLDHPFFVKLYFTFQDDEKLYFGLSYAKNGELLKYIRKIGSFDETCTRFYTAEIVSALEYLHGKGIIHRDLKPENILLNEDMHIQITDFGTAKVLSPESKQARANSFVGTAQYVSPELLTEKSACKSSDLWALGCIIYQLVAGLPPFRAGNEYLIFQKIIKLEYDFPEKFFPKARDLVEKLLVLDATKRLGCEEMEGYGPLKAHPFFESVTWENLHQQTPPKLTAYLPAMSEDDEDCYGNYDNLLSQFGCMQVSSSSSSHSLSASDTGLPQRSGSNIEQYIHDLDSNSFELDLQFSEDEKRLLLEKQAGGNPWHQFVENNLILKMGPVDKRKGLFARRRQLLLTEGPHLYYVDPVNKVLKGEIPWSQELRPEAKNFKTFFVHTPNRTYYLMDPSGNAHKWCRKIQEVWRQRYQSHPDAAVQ
In words: Inhibition of PDK1-mediated AKT1 phosphorylation at T308 in human H460 cells after 2 hrs by ELISA. The data set is classed as cell-based. A digest of the protocol:
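Cells seeded at 50,000 per well and left to adhere overnight. Inhibitor was added as a 3-fold serial dilution from 0.0169 nM to 10 μM for 2 h, then cells were lysed. Lysates were tested in a commercial pAKT-T308 sandwich ELISA per the kit protocol. IC50 from duplicates, each run repeated at least twice.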

Data set [4] concerns the target Serine/threonine-protein kinase MARK1 (Homo sapiens, UniProt Q9P0L2). Nature of the data set: Inhibition of MARK1 at 1 uM.
The target of data set [5] is cAMP-dependent protein kinase catalytic subunit alpha (Homo sapiens) (UniProt P17612). Nature of the data set: Inhibition of PRKACA at 1 uM.
Data set [6] has as its target Serine/threonine-protein kinase PAK 4 (Homo sapiens) (UniProt O96013). Nature of the data set: Inhibition of PAK4 at 1 uM.
The target in data set [7] is T2, Serine/threonine-protein kinase Chk1 (Homo sapiens) (UniProt O14757).
T2 sequence (whole entry): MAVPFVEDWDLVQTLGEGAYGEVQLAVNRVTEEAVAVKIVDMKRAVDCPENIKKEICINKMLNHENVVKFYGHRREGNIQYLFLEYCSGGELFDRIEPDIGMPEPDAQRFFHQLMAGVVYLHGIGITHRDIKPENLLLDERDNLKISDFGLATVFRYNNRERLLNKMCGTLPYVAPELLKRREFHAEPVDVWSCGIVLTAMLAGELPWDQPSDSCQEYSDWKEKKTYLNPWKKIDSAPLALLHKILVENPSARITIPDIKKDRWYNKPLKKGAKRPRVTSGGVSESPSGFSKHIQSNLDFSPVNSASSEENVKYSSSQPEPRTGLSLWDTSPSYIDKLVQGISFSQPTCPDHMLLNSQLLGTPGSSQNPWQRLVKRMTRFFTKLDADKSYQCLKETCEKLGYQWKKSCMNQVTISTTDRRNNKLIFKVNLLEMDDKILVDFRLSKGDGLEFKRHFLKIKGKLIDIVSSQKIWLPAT
In words: Inhibition of CHEK1 at 1 uM.

Data set [8] deals with Fibroblast growth factor receptor 1 (Homo sapiens) (UniProt P11362). In words: Inhibition of FGFR1 at 1 uM.
The target in data set [9] is Ephrin type-A receptor 2 (Homo sapiens) (UniProt P29317). In words: Inhibition of EPHA2 at 1 uM.
Data set [10] addresses Insulin receptor (Homo sapiens) (UniProt P06213). Nature of the data set: Inhibition of INSR at 1 uM.

Sequence of Ephrin type-A receptor 2 (Homo sapiens) (P29317 whole entry): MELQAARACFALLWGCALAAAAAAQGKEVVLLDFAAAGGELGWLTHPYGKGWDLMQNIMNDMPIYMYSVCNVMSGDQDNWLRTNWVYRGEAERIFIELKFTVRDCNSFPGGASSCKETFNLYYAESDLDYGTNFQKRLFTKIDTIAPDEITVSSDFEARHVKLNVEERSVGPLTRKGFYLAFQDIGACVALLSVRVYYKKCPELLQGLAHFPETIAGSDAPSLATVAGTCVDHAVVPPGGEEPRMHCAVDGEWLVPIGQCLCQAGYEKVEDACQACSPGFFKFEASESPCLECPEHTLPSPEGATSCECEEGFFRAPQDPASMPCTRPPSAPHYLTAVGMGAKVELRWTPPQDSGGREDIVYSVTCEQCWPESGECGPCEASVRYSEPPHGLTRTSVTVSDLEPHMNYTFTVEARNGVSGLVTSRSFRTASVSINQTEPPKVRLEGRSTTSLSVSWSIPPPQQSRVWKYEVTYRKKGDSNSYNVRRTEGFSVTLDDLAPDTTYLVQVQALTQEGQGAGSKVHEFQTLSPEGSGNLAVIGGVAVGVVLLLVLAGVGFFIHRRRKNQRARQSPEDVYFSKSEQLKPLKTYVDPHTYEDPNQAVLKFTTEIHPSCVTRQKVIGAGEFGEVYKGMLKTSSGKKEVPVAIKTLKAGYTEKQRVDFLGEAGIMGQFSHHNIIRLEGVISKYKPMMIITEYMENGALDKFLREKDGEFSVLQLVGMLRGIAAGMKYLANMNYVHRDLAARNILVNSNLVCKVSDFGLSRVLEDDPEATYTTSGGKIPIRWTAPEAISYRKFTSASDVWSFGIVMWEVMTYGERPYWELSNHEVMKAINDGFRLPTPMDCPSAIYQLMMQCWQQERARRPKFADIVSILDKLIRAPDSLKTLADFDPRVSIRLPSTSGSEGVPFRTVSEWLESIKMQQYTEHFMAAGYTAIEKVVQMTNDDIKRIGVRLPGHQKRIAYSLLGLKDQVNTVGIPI
Sequence of Serine/threonine-protein kinase MARK1 (Q9P0L2 whole entry, looked up): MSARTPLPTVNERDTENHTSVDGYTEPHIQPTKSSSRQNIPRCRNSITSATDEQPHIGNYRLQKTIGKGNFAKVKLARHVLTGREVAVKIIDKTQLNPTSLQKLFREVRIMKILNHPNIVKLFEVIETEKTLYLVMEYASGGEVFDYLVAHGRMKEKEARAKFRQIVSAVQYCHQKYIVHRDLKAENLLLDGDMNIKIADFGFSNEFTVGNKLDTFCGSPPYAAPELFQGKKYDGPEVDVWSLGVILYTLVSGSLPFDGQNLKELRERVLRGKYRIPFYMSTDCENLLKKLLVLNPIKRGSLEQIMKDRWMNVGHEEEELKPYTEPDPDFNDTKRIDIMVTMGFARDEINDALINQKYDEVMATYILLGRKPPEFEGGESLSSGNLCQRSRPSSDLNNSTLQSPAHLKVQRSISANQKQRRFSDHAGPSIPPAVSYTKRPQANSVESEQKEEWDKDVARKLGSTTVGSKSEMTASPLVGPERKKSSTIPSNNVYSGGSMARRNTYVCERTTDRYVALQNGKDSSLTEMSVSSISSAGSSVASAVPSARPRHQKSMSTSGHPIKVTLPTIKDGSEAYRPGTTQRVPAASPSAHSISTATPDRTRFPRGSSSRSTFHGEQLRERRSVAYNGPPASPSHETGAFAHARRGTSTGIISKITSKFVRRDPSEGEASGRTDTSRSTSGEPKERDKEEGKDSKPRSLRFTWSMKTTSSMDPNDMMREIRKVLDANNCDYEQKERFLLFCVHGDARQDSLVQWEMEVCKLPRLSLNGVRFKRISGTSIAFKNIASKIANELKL
Sequence of Fibroblast growth factor receptor 1 (Homo sapiens) (P11362 22-822 limits assumed): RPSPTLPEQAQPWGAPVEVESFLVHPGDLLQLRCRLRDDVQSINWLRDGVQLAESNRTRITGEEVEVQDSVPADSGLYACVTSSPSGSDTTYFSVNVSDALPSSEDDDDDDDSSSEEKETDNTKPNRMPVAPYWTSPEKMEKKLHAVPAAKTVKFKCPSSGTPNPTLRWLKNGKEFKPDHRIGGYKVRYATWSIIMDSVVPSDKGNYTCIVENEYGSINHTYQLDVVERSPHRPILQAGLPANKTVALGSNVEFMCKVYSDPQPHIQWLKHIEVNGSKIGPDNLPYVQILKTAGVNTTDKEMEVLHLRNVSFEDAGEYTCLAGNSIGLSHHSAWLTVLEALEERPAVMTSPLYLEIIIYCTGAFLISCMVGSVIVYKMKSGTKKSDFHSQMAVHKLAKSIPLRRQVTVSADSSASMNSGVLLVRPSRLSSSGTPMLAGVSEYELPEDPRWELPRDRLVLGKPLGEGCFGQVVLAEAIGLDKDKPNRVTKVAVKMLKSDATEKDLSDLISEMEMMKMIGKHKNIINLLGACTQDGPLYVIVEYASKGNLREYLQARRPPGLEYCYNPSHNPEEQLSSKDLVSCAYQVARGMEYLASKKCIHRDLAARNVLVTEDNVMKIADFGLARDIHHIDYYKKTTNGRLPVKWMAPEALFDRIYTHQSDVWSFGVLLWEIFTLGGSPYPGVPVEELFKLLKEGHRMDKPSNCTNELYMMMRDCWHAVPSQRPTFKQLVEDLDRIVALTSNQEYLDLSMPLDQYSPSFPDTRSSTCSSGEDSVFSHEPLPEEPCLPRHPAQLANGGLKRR
Sequence of Serine/threonine-protein kinase PAK 4 (Homo sapiens) (O96013 whole entry, looked up): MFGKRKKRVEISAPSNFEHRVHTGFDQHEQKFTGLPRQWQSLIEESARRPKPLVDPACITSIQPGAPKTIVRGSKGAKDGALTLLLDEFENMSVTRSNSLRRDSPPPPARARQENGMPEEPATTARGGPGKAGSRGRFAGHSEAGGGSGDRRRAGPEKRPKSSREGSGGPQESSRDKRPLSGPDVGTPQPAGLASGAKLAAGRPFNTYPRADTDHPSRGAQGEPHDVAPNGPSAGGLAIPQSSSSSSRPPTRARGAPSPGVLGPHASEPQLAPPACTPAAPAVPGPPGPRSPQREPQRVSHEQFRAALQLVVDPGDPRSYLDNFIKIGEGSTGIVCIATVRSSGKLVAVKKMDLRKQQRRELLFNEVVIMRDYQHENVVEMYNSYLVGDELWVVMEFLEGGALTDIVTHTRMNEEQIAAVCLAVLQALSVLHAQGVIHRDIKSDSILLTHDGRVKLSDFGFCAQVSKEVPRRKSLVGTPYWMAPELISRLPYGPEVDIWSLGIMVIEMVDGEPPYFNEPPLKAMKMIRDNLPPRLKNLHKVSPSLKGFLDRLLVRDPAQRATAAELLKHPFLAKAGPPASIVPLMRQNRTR
Sequence of Insulin receptor (Homo sapiens) (P06213 28-758 limits assumed): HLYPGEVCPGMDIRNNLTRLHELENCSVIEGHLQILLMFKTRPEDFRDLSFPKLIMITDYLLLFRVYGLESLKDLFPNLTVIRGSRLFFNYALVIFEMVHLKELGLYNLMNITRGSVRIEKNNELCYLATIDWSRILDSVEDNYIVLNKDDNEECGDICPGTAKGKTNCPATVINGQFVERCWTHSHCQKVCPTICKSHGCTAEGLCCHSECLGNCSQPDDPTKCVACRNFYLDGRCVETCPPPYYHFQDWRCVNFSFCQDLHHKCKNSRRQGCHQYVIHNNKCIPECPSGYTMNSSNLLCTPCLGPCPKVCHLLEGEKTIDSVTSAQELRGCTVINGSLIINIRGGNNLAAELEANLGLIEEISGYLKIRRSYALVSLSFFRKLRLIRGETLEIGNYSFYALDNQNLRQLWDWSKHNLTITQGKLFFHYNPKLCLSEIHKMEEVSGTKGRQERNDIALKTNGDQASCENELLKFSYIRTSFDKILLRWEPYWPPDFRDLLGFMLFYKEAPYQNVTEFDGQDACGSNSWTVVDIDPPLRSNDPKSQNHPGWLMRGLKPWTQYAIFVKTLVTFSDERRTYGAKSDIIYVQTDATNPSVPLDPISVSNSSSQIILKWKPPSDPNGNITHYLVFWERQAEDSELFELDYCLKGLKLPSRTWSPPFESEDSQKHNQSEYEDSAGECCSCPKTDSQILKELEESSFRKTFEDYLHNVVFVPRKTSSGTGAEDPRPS
Sequence of Insulin receptor (Homo sapiens) (P06213 763-1382 limits assumed): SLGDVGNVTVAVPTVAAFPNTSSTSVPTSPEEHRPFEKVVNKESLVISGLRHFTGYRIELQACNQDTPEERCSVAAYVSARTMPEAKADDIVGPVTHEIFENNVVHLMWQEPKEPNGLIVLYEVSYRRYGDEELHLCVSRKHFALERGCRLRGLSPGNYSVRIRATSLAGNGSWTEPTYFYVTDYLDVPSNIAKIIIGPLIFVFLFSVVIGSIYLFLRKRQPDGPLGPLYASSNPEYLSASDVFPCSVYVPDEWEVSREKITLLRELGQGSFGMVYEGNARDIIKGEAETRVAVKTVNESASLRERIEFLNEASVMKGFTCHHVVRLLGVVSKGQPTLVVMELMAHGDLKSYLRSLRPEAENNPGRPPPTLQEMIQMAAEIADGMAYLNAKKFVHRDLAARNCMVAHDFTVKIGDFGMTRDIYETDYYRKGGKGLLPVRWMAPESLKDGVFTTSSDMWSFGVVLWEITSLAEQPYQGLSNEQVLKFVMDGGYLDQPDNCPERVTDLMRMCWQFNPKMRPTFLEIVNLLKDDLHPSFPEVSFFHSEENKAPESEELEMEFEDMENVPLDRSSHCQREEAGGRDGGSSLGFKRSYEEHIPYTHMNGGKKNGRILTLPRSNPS

In the case of `CC(=O)N1CC[C@@H](Nc2cncc(C(=O)c3cn(C(C)C)c4ncnc(N)c34)n2)[C@H]1c1ccc(F)cc1`, the microsomal CLint in data set [1] was 120 µL/min/mg. Further, the Ki (commonly a measure of affinity in units of concentration, obtained from inhibition or displacement) in data set [2] came to 10000 nM. Moreover, the midpoint of the response in the data set on A549, the EC50, lay at 2200 nM. Moreover, half-maximal inhibition in data set [3] (IC50) was put at 160 nM. For the same compound, the inhibition (as a rule, the relative decrease from the control value, in per cent) in data set [4] turned out to be 74%; in data set [5], 58%; in data set [6], 46%; in data set [7] it was 24%; in data set [8], 7%; in [9], 1%. Moreover, in data set [10], the inhibition stood at 3%.

As to `CC(=O)N1CC[C@@H](Nc2cncc(C(=O)c3cn(C(C)C)c4ncnc(N)c34)n2)[C@H]1c1ccccc1`, the microsomal CLint in data set [1] was determined as 110 µL/min/mg. Also, the Ki in data set [2] is 3600 nM. Also, the midpoint of the response in the data set on A549, the EC50, lay at 5200 nM. The IC50 (usually the concentration needed to halve the response being measured) in data set [3] is 320 nM. Besides, the inhibition in data set [4] turned out to be 47%; in [5] it was 30%; in [6], 25%; in data set [7], 7%; in [8], 6%; in data set [9], 3%. In data set [10], this compound returned an inhibition of 4%.

For the compound `CC(C)n1cc(C(=O)c2cncc(N[C@@H]3CCN(C=O)[C@@H]3c3ccc(F)cc3)n2)c2c(N)ncnc21`, in data set [1], the microsomal CLint came out at 62 µL/min/mg. Further, in data set [2], the Ki came out at 890 nM. In the data set with A549, a half-maximal effect (EC50) was put at 1800 nM. Also, inhibition in [3] was half-maximal at 120 nM (IC50). Moreover, the inhibition was determined as 84% in [4]; 74% in data set [5]; 63% in [6]; 38% in data set [7]; 17% in data set [8]; 7% in [9]. The compound further had an inhibition in [10] of 4%.
